# Experiments:
# Abutilon theophrasti [1] = assay: Herbicidal activity against Abutilon theophrasti (velvetleaf) at 30 g/hm2 postemergent application after 2 weeks; type: functional
# Summary of the method: (§1)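 Seedlings grown 14 days in the greenhouse; plants uniform in size and stage were chosen. Test compound in acetone sprayed post-emergence at a carrier volume equivalent to 187 L/ha. Plants returned to the greenhouse and watered; untreated plants served as control. Each species scored visually two weeks after application on a 0–100 scale (0 no activity, 100 total control).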
# Abutilon theophrasti [2] = assay: Herbicidal activity against Abutilon theophrasti (velvetleaf) at 120 g/hm2 postemergent application after 2 weeks; type: functional; summary of the method: as §1
# Abutilon theophrasti [3] = assay: Herbicidal activity against Abutilon theophrasti (velvetleaf) at 480 g/hm2 postemergent application after 2 weeks; type: functional; summary of the method: as §1
# Digitaria sanguinalis [4] = assay: Herbicidal activity against Digitaria sanguinalis (hairy crabgrass) at 120 g/hm2 postemergent application after 2 weeks; type: functional; summary of the method: as §1
# Digitaria sanguinalis [5] = assay: Herbicidal activity against Digitaria sanguinalis (hairy crabgrass) at 30 g/hm2 postemergent application after 2 weeks; type: functional; summary of the method: as §1
# Digitaria sanguinalis [6] = assay: Herbicidal activity against Digitaria sanguinalis (hairy crabgrass) at 480 g/hm2 postemergent application after 2 weeks; type: functional; summary of the method: as §1
# Echinochloa crus-galli [7] = assay: Herbicidal activity against Echinochloa crus-galli (barnyard grass) at 30 g/hm2 postemergent application after 2 weeks; type: functional; summary of the method: as §1
# Echinochloa crus-galli [8] = assay: Herbicidal activity against Echinochloa crus-galli (barnyard grass) at 120 g/hm2 postemergent application after 2 weeks; type: functional; summary of the method: as §1
# Echinochloa crus-galli [9] = assay: Herbicidal activity against Echinochloa crus-galli (barnyard grass) at 480 g/hm2 postemergent application after 2 weeks; type: functional; summary of the method: as §1
# Abutilon theophrasti [10] = assay: Herbicidal activity against Abutilon theophrasti (velvetleaf) at 100 g/hm2 postemergent application after 2 weeks; type: functional; summary of the method: as §1
# Digitaria sanguinalis [11] = assay: Herbicidal activity against Digitaria sanguinalis (hairy crabgrass) at 100 g/hm2 postemergent application after 2 weeks; type: functional; summary of the method: as §1
# Echinochloa crus-galli [12] = assay: Herbicidal activity against Echinochloa crus-galli (barnyard grass) at 100 g/hm2 postemergent application after 2 weeks; type: functional; summary of the method: as §1
# [13] = Crop selectivity index, ratio of LD10 for soybean to LD90 for velvetleaf
# Triticum aestivum [14] = assay: Toxicity against Triticum aestivum (wheat) at 100 g/hm2 postemergent application after 2 weeks; type: organism-based; conditions: in vivo, other, 336 h; summary of the method: as §1
# Triticum aestivum [15] = assay: Toxicity against Triticum aestivum (wheat) at 25 g/hm2 postemergent application after 2 weeks; type: organism-based; conditions: in vivo, other, 336 h
# Glycine max [16] = assay: Toxicity against Glycine max (soybean) at 100 g/hm2 postemergent application after 2 weeks; type: organism-based; conditions: in vivo, other, 336 h; summary of the method: as §1
# Glycine max [17] = assay: Toxicity against Glycine max (soybean) at 25 g/hm2 postemergent application after 2 weeks; type: organism-based; conditions: in vivo, other, 336 h
# Glycine max [18] = assay: Toxicity against Glycine max (soybean) at postemergent application after 2 weeks; type: organism-based; conditions: in vivo, other, 336 h; summary of the method: as §1
# Abutilon theophrasti [19] = assay: Herbicidal activity against Abutilon theophrasti (velvetleaf) at postemergent application after 2 weeks; type: functional; summary of the method: as §1
# Xanthium strumarium [20] = assay: Herbicidal activity against Xanthium strumarium (cocklebur) at 25 g/hm2 postemergent application after 2 weeks; type: functional; summary of the method: as §1
# Xanthium strumarium [21] = assay: Herbicidal activity against Xanthium strumarium (cocklebur) at 100 g/hm2 postemergent application after 2 weeks; type: functional; summary of the method: as §1
# Xanthium strumarium [22] = assay: Herbicidal activity against Xanthium strumarium (cocklebur) at 40 g/hm2 postemergent application after 2 weeks; type: functional; summary of the method: as §1
# Commelina communis [23] = assay: Herbicidal activity against Commelina communis (Asiatic dayflower) at 100 g/hm2 post-emergent application after 2 weeks; type: functional; summary of the method: as §1
# Commelina communis [24] = assay: Herbicidal activity against Commelina communis (Asiatic dayflower) at 25 g/hm2 post-emergent application after 2 weeks; type: functional; summary of the method: as §1
# Commelina communis [25] = assay: Herbicidal activity against Commelina communis (Asiatic dayflower) at 40 g/hm2 post-emergent application after 2 weeks; type: functional; summary of the method: as §1
# Amaranthus retroflexus = assay: Herbicidal activity against Amaranthus retroflexus at 40 g/hm2 postemergent application after 2 weeks; type: functional; summary of the method: as §1
# Portulaca oleracea = assay: Herbicidal activity against Portulaca oleracea at 40 g/hm2 postemergent application after 2 weeks; type: functional; summary of the method: as §1
# Abutilon theophrasti [26] = assay: Herbicidal activity against Abutilon theophrasti (velvetleaf) at 25 g/hm2 postemergent application after 2 weeks; type: functional; summary of the method: as §1
# Abutilon theophrasti [27] = assay: Herbicidal activity against Abutilon theophrasti (velvetleaf) at 40 g/hm2 postemergent application after 2 weeks; type: functional; summary of the method: as §1
# Digitaria sanguinalis [28] = assay: Herbicidal activity against Digitaria sanguinalis (hairy crabgrass) at 25 g/hm2 postemergent application after 2 weeks; type: functional; summary of the method: as §1
# Digitaria sanguinalis [29] = assay: Herbicidal activity against Digitaria sanguinalis (hairy crabgrass) at 40 g/hm2 postemergent application after 2 weeks; type: functional; summary of the method: as §1
# Echinochloa crus-galli [30] = assay: Herbicidal activity against Echinochloa crus-galli (barnyard grass) at 25 g/hm2 postemergent application after 2 weeks; type: functional; summary of the method: as §1
# Echinochloa crus-galli [31] = assay: Herbicidal activity against Echinochloa crus-galli (barnyard grass) at 40 g/hm2 postemergent application after 2 weeks; type: functional; summary of the method: as §1
# Setaria glauca (foxtail) = assay: Herbicidal activity against Setaria glauca at 40 g/hm2 postemergent application after 2 weeks
# Abutilon theophrasti [32] = assay: Herbicidal activity against Abutilon theophrasti (velvetleaf) at 200 g/hm2 postemergent application after 2 weeks; type: functional; summary of the method: as §1
# Abutilon theophrasti [33] = assay: Herbicidal activity against Abutilon theophrasti (velvetleaf) at 1000 g/hm2 postemergent application after 2 weeks; type: functional; summary of the method: as §1
# Digitaria sanguinalis [34] = assay: Herbicidal activity against Digitaria sanguinalis (hairy crabgrass) at 200 g/hm2 postemergent application after 2 weeks; type: functional; summary of the method: as §1
# Digitaria sanguinalis [35] = assay: Herbicidal activity against Digitaria sanguinalis (hairy crabgrass) at 1000 g/hm2 postemergent application after 2 weeks; type: functional; summary of the method: as §1
# Echinochloa crus-galli [36] = assay: Herbicidal activity against Echinochloa crus-galli (barnyard grass) at 200 g/hm2 postemergent application after 2 weeks; type: functional; summary of the method: as §1
# Echinochloa crus-galli [37] = assay: Herbicidal activity against Echinochloa crus-galli (barnyard grass) at 1000 g/hm2 postemergent application after 2 weeks; type: functional; summary of the method: as §1
smiles,measurement,setting,value
CCCOC(=O)/C=C/COC(=O)c1cc(Oc2ccc(C(F)(F)F)cc2Cl)ccc1[N+](=O)[O-],Activity,Abutilon theophrasti [1],95%
same,Activity,Abutilon theophrasti [2],100%
same,Activity,Abutilon theophrasti [3],100%
same,Activity,Digitaria sanguinalis [4],80%
same,Activity,Digitaria sanguinalis [5],70%
same,Activity,Digitaria sanguinalis [6],90%
same,Activity,Echinochloa crus-galli [7],10%
same,Activity,Echinochloa crus-galli [8],40%
same,Activity,Echinochloa crus-galli [9],70%
CCCCOC(=O)/C=C/COC(=O)c1cc(Oc2ccc(C(F)(F)F)cc2Cl)ccc1[N+](=O)[O-],Activity,Abutilon theophrasti [1],90%
same,Activity,Abutilon theophrasti [2],90%
same,Activity,Abutilon theophrasti [3],95%
same,Activity,Digitaria sanguinalis [4],80%
same,Activity,Digitaria sanguinalis [5],70%
same,Activity,Digitaria sanguinalis [6],85%
same,Activity,Echinochloa crus-galli [7],10%
same,Activity,Echinochloa crus-galli [8],20%
same,Activity,Echinochloa crus-galli [9],40%
CC(C)OC(=O)/C=C/COC(=O)c1cc(Oc2ccc(C(F)(F)F)cc2Cl)ccc1[N+](=O)[O-],Activity,Abutilon theophrasti [1],80%
same,Activity,Abutilon theophrasti [2],95%
same,Activity,Abutilon theophrasti [3],100%
same,Activity,Digitaria sanguinalis [4],85%
same,Activity,Digitaria sanguinalis [5],80%
same,Activity,Digitaria sanguinalis [6],90%
same,Activity,Echinochloa crus-galli [7],30%
same,Activity,Echinochloa crus-galli [8],60%
same,Activity,Echinochloa crus-galli [9],80%
CCOC(=O)/C=C/COC(=O)c1cc(Oc2ccc(C(F)(F)F)cc2Cl)ccc1[N+](=O)[O-],Activity,Abutilon theophrasti [10],100%
same,Activity,Digitaria sanguinalis [11],60%
same,Activity,Echinochloa crus-galli [12],55%
same,Selectivity Index,[13],3.2
same,Activity,Triticum aestivum [14],25%
same,Activity,Triticum aestivum [15],10%
same,Activity,Glycine max [16],10%
same,Activity,Glycine max [17],5%
same,LD10,Glycine max [18],63 g/hm2
same,LD90,Abutilon theophrasti [19],19.4 g/hm2
same,Activity,Xanthium strumarium [20],40%
same,Activity,Xanthium strumarium [21],98%
same,Activity,Xanthium strumarium [22],70%
same,Activity,Commelina communis [23],95%
same,Activity,Commelina communis [24],35%
same,Activity,Commelina communis [25],<70%
same,Activity,Amaranthus retroflexus,95%
same,Activity,Portulaca oleracea,95%
same,Activity,Abutilon theophrasti [26],65%
same,Activity,Abutilon theophrasti [1],95%
same,Activity,Abutilon theophrasti [2],99%
same,Activity,Abutilon theophrasti [3],100%
same,Activity,Abutilon theophrasti [27],95%
same,Activity,Digitaria sanguinalis [28],5%
same,Activity,Digitaria sanguinalis [4],80%
same,Activity,Digitaria sanguinalis [5],60%
same,Activity,Digitaria sanguinalis [6],90%
same,Activity,Digitaria sanguinalis [29],70%
same,Activity,Echinochloa crus-galli [30],0%
same,Activity,Echinochloa crus-galli [7],40%
same,Activity,Echinochloa crus-galli [8],50%
same,Activity,Echinochloa crus-galli [31],<70%
same,Activity,Echinochloa crus-galli [9],70%
same,Activity,Setaria glauca (foxtail),<70%
C=C(COC(=O)c1cc(Oc2ccc(C(F)(F)F)cc2Cl)ccc1Cl)C(=O)OC,Activity,Abutilon theophrasti [27],10%
same,Activity,Abutilon theophrasti [32],98%
same,Activity,Abutilon theophrasti [33],100%
same,Activity,Digitaria sanguinalis [34],25%
same,Activity,Digitaria sanguinalis [29],10%
same,Activity,Digitaria sanguinalis [35],30%
same,Activity,Echinochloa crus-galli [31],5%
same,Activity,Echinochloa crus-galli [36],15%
same,Activity,Echinochloa crus-galli [37],75%
CCOC(=O)/C(C)=C(\C)OC(=O)c1cc(Oc2ccc(C(F)(F)F)cc2Cl)ccc1[N+](=O)[O-],Activity,Abutilon theophrasti [27],0%
same,Activity,Abutilon theophrasti [32],35%
same,Activity,Abutilon theophrasti [33],100%
same,Activity,Digitaria sanguinalis [34],50%
same,Activity,Digitaria sanguinalis [29],20%
same,Activity,Digitaria sanguinalis [35],55%
same,Activity,Echinochloa crus-galli [31],10%
same,Activity,Echinochloa crus-galli [36],15%
same,Activity,Echinochloa crus-galli [37],25%
